This is an account of results in ChEMBL document CHEMBL2346521, “Synthesis, structure-activity relationship studies, and identification of novel 5,6,7,8-tetrahydroimidazo[1,5-a]pyrazine derivatives as dual orexin receptor antagonists. Part 1” (Bioorg Med Chem Lett, 2013).

Broadly, the IC50 is the midpoint of a concentration-inhibition curve.

SMILES strings stand for the structures. A value given as a limit tells only on which side of the number the result lay.

For one series, the target named is T1, Orexin receptor type 2 (Homo sapiens, UniProt O43614).
T1 sequence (O43614 whole entry): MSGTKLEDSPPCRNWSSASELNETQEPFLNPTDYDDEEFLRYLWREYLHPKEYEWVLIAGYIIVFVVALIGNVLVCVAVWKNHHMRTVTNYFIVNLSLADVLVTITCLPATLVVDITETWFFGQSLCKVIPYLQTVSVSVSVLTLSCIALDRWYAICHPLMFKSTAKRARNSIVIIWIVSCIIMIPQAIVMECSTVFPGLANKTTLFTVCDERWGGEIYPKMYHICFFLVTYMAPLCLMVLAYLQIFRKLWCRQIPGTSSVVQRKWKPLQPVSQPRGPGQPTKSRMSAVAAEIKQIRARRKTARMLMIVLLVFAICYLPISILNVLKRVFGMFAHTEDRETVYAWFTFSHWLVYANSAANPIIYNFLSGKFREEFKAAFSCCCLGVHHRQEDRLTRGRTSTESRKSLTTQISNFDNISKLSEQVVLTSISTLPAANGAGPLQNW
Kind of series: Antagonist activity at human OX2 receptor expressed in CHO cells assessed as inhibition of orexin A-induced calcium influx by FLIPR assay. Type of series: functional, cell-based. Summed up: (§1)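 CHO cells stably expressing human OX1R or OX2R, loaded at 37 °C, 5% CO₂ with the calcium dye fluo-3 AM, then washed. Antagonist added at a range of concentrations before an approximately EC₈₀ orexin A challenge. Ca²⁺ mobilization read by FLIPR. IC₅₀ taken as the concentration giving 50% inhibition of the orexin A-induced calcium response, reported in nM.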

Series [1] concerns the target T2, Orexin/Hypocretin receptor type 1 (Homo sapiens, UniProt O43613).
T2 sequence (O43613 whole entry): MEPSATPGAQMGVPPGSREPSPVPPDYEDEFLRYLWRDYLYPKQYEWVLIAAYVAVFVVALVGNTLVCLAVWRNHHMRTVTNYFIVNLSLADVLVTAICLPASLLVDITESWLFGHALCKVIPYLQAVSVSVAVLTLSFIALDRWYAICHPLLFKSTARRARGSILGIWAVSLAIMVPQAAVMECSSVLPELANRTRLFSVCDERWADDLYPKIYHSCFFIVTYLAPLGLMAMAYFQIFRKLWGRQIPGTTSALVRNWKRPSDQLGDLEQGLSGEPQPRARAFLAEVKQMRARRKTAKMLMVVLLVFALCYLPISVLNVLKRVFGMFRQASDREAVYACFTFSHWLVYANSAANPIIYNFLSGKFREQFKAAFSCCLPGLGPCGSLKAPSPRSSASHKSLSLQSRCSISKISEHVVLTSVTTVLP
Kind of series: Antagonist activity at human OX1 receptor expressed in CHO cells assessed as inhibition of orexin A-induced calcium influx by FLIPR assay. It is filed as functional, cell-based. Summed up:
as §1

The nature of series [2]: Ratio of drug level in brain to plasma in Wistar rat at 100 mg/kg, po after 3 hrs. Type of series: ADME, organism-based. More on the design: dose 100 mg/kg, route oral. The conditions noted are these: read-out: BPR. Summed up: (§2)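 Male Wistar rats dosed orally at 100 mg/kg. Brain and plasma sampled 3 h after dosing. Total compound levels given as nM and as ng/g (brain) or ng/ml (plasma). Brain/plasma ratio calculated from these total concentrations.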

Series [3] can be described thus: Plasma protein binding in human. The conditions noted are these: read-out: PPB. It is filed as ADME, cell-free.
Series [4] can be described thus: Plasma concentration in Wistar rat at 100 mg/kg, po after 3 hrs. Type of series: ADME, organism-based. More on the design: dose 100 mg/kg, route oral. The method in brief:
as §2

Series [5] in a line: Drug uptake in Wistar rat brain at 100 mg/kg, po after 3 hrs. It is filed as ADME, organism-based. Also noted: dose 100 mg/kg, route oral. Conditions: read-out: Drug uptake. The method in brief:
as §2

As for `CNC(=O)[C@@H](c1ccccc1)N1CCn2c(COC)nc(Cl)c2[C@@H]1CCc1ccc(C(F)(F)F)cc1` (mixture of isomers), the IC50 came to 25 nM at Orexin receptor type 2 and 1650 nM in series [1].
Regarding `CCc1nc(I)c2n1CCN([C@@H](C(=O)NC)c1ccccc1)C2CCc1ccc(C(F)(F)F)cc1` (mixture of isomers), the 50% inhibitory concentration (IC50) on Orexin receptor type 2 amounted to 23 nM; in series [1], 717 nM.
For `CNC(=O)[C@@H](c1ccccc1)N1CCn2c(C)nc(Cl)c2[C@@H]1CCc1ccc(C(F)(F)F)cc1` the same measures were 13 nM and 90 nM.
For `CCc1nc(C(F)(F)F)c2n1CCN([C@@H](C(=O)NC)c1ccccc1)[C@H]2CCc1ccc(C(F)(F)F)cc1` the same measures were 11 nM and 1070 nM.
In the same order, the values of `CCc1nc(OC)c2n1CCN([C@@H](C(=O)NC)c1ccccc1)C2CCc1ccc(C(F)(F)F)cc1` (mixture of isomers) are 73 nM and 134 nM.
`CCc1nc(C(C)C)c2n1CCN([C@@H](C(=O)NC)c1ccccc1)C2CCc1ccc(C(F)(F)F)cc1` (stereo partly specified): the IC50 on Orexin receptor type 2 is 2900 nM; in series [1] it was greater than 10000 nM.
In the same order, the values of `CCc1nc(CC)n2c1C(CCc1ccc(C(F)(F)F)cc1)N([C@@H](C(=O)NC)c1ccccc1)CC2` (mixture of isomers) are 20 nM and greater than 10000 nM.
As to `CCc1nc(C)c2n1CCN([C@@H](C(=O)NC)c1ccccc1)C2CCc1ccc(C(F)(F)F)cc1` (mixture of isomers), the IC50 at Orexin receptor type 2 was 24 nM; in series [1], greater than 10000 nM.
In the same order, the values of `CCc1nc(C(N)=O)c2n1CCN([C@@H](C(=O)NC)c1ccccc1)C2CCc1ccc(C(F)(F)F)cc1` (mixture of isomers) are 194 nM and greater than 10000 nM.
In the same order, the values of `CNC(=O)[C@@H](c1ccccc1)N1CCn2c(CC3CC3)nc(Cl)c2[C@@H]1CCc1ccc(C(F)(F)F)cc1` are 35 nM and 1430 nM.
Regarding `CCc1nc(C#N)c2n1CCN([C@@H](C(=O)NC)c1ccccc1)C2CCc1ccc(C(F)(F)F)cc1` (mixture of isomers), the IC50 is 10 nM on Orexin receptor type 2 and 537 nM in series [1].
In the same order, the values of `CCc1nc(Cl)c2n1CCN([C@@H](C(=O)NC)c1ccccc1)[C@@H]2CCc1ccc(C(F)(F)F)cc1` are 107 nM and 283 nM.
Take `CCc1ncc2n1CCN([C@@H](C(=O)NC)c1ccccc1)C2CCc1ccc(C(F)(F)F)cc1` (mixture of isomers): the figures for the IC50 (at Orexin receptor type 2; in series [1]) were 194 nM and greater than 10000 nM, respectively.
In the same order, the values of `C=Cc1nc(CC)n2c1C(CCc1ccc(C(F)(F)F)cc1)N([C@@H](C(=O)NC)c1ccccc1)CC2` (single isomer, unassigned) are 23 nM and 150 nM.
Take `CCc1nc(C2CC2)c2n1CCN([C@@H](C(=O)NC)c1ccccc1)[C@H]2CCc1ccc(C(F)(F)F)cc1`: the values for the IC50 (on Orexin receptor type 2; in series [1]) were 29 nM and 4170 nM, respectively.
As to `CCc1nc(SC)c2n1CCN([C@@H](C(=O)NC)c1ccccc1)[C@H]2CCc1ccc(C(F)(F)F)cc1`, the 50% inhibitory concentration (IC50) turned out to be 14 nM on Orexin receptor type 2 and 85 nM in series [1].
For `CCCc1nc(Cl)c2n1CCN([C@@H](C(=O)NC)c1ccccc1)[C@H]2CCc1ccc(C(F)(F)F)cc1` the same measures were 60 nM and 459 nM.
For `CCc1nc(C(=O)N(C)C)c2n1CCN([C@@H](C(=O)NC)c1ccccc1)C2CCc1ccc(C(F)(F)F)cc1` (stereo partly specified) the same measures were 111 nM and 344 nM.
For `CCc1nc(C(=O)NC)c2n1CCN([C@@H](C(=O)NC)c1ccccc1)C2CCc1ccc(C(F)(F)F)cc1` (stereo partly specified), the IC50 on Orexin receptor type 2 was determined as 38 nM; in series [1], 492 nM.
For `CCc1nc(Cl)c2n1CCN([C@@H](C(=O)NC)c1ccccc1)[C@H]2CCc1ccc(C(F)(F)F)cc1`, the Kp at 3 h in series [2] came to 0.07. Further, in series [3], the fraction unbound is 0.01. Besides, the concentration at 3 h in series [4] was 4210 nM; in series [5] it was 303 nM. Further, the values for the IC50 (on Orexin receptor type 2; in series [1]) were 9 nM and 40 nM, respectively.
As to `CNC(=O)[C@@H](c1ccccc1)N1CCn2c(C(C)C)nc(Cl)c2[C@@H]1CCc1ccc(C(F)(F)F)cc1`, the figures for the half-inhibitory concentration (IC50) (at Orexin receptor type 2; in series [1]) were 11 nM and 313 nM, respectively.
In the same order, the values of `CCOc1nc(CC)n2c1C(CCc1ccc(C(F)(F)F)cc1)N([C@@H](C(=O)NC)c1ccccc1)CC2` (mixture of isomers) are 2750 nM and 3980 nM.
For `CNC(=O)[C@@H](c1ccccc1)N1CCn2c(C3CC3)nc(Cl)c2[C@@H]1CCc1ccc(C(F)(F)F)cc1`, in series [2], the Kp at 3 h is 0.06. Also, in series [3], the fraction unbound is 0.01. Also, the figures for the concentration at 3 h in series [4] and in series [5] were 6400 nM and 385 nM, respectively. Also, the 50% inhibitory concentration (IC50) at Orexin receptor type 2 was 9 nM; in series [1] it was 31 nM.
With `CCCc1nc(CC)n2c1C(CCc1ccc(C(F)(F)F)cc1)N([C@@H](C(=O)NC)c1ccccc1)CC2` (stereo partly specified), the half-maximal inhibitory concentration (IC50) on Orexin receptor type 2 was 225 nM; in series [1], greater than 10000 nM.
